Assay results of several laboratories.
Each line is one published result; the experiments were not run side by side.
Observed: binding
PIK3CG: Phosphatidylinositol 4,5-bisphosphate 3-kinase catalytic subunit gamma isoform (PIK3CG, Homo sapiens, UniProt P48736)
tspO: tspO (Cereibacter sphaeroides, UniProt Q9RFC8)
CREBBP bromodomain: CREB-binding protein, bromodomain (CREBBP, Homo sapiens, UniProt Q92793)

| Structure (SMILES) | target | technique | Kd [nM] |
| --- | --- | --- | --- |
| CC1=C(/C=C/C(C)=C/C=C/C(C)=C/C=O)C(C)(C)CCC1 | Cellular retinoic acid-binding protein 2 (CRABP2, Homo sapiens, UniProt P29373, L122E/R112E/R133K) | fluorescence | 894 |
| CCC(=O)N1CCC(C(=O)N(C)CC(=O)N2CCN(c3nc(-c4cnc(N)nc4C(F)F)nc(N4CCOCC4)n3)CC2)CC1 | PIK3CG | competition with immobilised ligand | 16 |
| C=CC1=C(C)C2=Cc3c(C=C)c(C)c4[n]3[Fe]([Cl])[n]3c(c(C)c(CCC(=O)O)c3=CC3=NC(=C4)C(C)=C3CCC(=O)O)=CC1=N2 | tspO | fluorescence | 900 |
| C=CC(=O)N1CCC(C(=O)N(C)CC(=O)N2CCN(c3nc(-c4cnc(N)nc4C(F)F)nc(N4CCOCC4)n3)CC2)CC1 | PIK3CG | competition with immobilised ligand | 9.4 |
| CCCc1cc(N=Nc2cc(S(=O)(=O)O)c(C)cc2C)ccc1O | CREBBP bromodomain | fluorescence | 97000 |
| CO[C@H]1[C@H](O)[C@@H](CO)OC(O)[C@@H]1O (stereo partly drawn) | Nucleolar RNA helicase 2 (Homo sapiens, UniProt Q9NR30) | MST | 3980 |
| Cc1cc2c(NC(=O)c3cccc(C(=O)O)c3)cccc2nn1 | CREBBP bromodomain | competition with immobilised ligand | 1100 |
| Cc1cc(/N=N/c2ccc(S(=O)(=O)O)cc2)cc(C)c1O | CREBBP bromodomain | fluorescence | 44000 |
| Nc1nc2c(ncn2[C@@H]2O[C@H](COP(=O)(O)OP(=O)(O)O)[C@@H](OP(=O)(O)OP(=O)(O)O)[C@H]2O)c(=O)[nH]1 | Dihydrofolate synthase/folylpolyglutamate synthase (Escherichia coli, UniProt P08192) | ITC | 130000 |
| Cn1nnc2ccc(NC(=O)c3cccc(C(=O)O)c3)cc21 | CREBBP bromodomain | competition with immobilised ligand | 17000 |
| C=CC1=C(C)c2cc3[nH]c(cc4nc(cc5[nH]c(cc1n2)c(C)c5CCC(=O)O)C(CCC(=O)O)=C4C)c(C)c3C=C | tspO | fluorescence | 900 |
| CC(C)=CCc1c(O)ccc(C(=O)/C=C/c2ccc(O)cc2)c1O | Dihydroorotate dehydrogenase (quinone), mitochondrial (DHODH, Homo sapiens, UniProt Q02127) | ITC | 1330 |
